In the series the test system is MS2 coat protein. Kind of series: apparent Kd, MS2 coat protein; higher = weaker binding; RNA-MaP array; FMN 200 µM where present. Put shortly:
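On Illumina sequencing-chip clusters, designs were transcribed by stalled E. coli RNA polymerase and titrated with SNAP-549-labelled MS2 coat protein (0.7 or 1.5 nM, doubling to 3 µM), without and then with constant ligand, in 100 mM Tris-HCl pH 7.5, 80 mM KCl, 4 mM MgCl2, BSA, DTT, yeast tRNA and Tween-20. Apparent Kd is the median of filtered per-cluster curve fits to green signal normalised to red-channel RNA signal and control-cluster median Fmax.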

Where [1] appears, read: designed as: OFF switch for flavin mononucleotide, no ligand.
Setting [2] is: ligand present: flavin mononucleotide, designed as: OFF switch for flavin mononucleotide.
Where [3] appears, read: designed as: ON switch for flavin mononucleotide, no ligand.
[4] abbreviates: ligand present: flavin mononucleotide, designed as: ON switch for flavin mononucleotide.

One may read the apparent Kd as the concentration giving half-maximal binding under the conditions of the assay.

On to “GUGUGCAGAGGAUAUACAGAGGAAAAGAAAAGAGAAGGGAGACAUGAGGAUCACCCAUGUAGAAGGCUGAGUGU”, for which the “apparent Kd” value under setting [1] is 64.4 nM and the “apparent Kd” value under setting [2] is 91.8 nM.

As to “UGGUACUAGGGAGGAUAUGGGAAGAUACAUGAGGAUCACCCAUGUUUAAGAAUGCCGAGAGGCAACGAGAAGGCCCUAGUACCU”, the “apparent Kd” value stood at 793 nM under setting [3] and 132 nM under setting [4].

As for “GGUGCGUAUGUGAGGAUAUGCUGGUCCUUGGAUCGGCAGAAGGCACAUGAGGAUCACCCAUGUGGUGUCGUACU”, the “apparent Kd” value under setting [1] came out at 300 nM and the “apparent Kd” value under setting [2] was 25.5 nM.

For the sequence “AACAAAUAUGAUCAUUAUGUAAGGCAGGAUAUCCCACAUGAGGAUCACCCAUGUACAGUACAUAGGGAGAAGGGCCGAAUGGGA”, the “apparent Kd” value under setting [3] stood at 72 nM and the “apparent Kd” value under setting [4] amounted to 6.8 nM.

In the case of “GGAAAUCAUGUAGGAUAUGCAUGGCGAAGCUACGCAGAAGGACAUGAGGAUCACCCAUGUGCUAGCUACCGGAUACGGUGGCAA”, the “apparent Kd” value under setting [1] stood at 78.8 nM and the “apparent Kd” value under setting [2] came out at 288 nM.

With “UCGGCGCGAGGAUAUGCGGCUGGUGCUUCGGGCCCUGGCGUACAUGAGGAUCACCCAUGUAGAAGGCGCGCCGC”, the “apparent Kd” value reads like this: under setting [1], 11.7 nM; under setting [2], 14.7 nM.

“GUAGCUAUCGGAGGAUAUUCAUACGGGAAACGGACAUGAGGAUCACCCAUGUGGCGAAAGCCUUGGGAGAAGGCCGAUAGCUAC”: the “apparent Kd” value is, setting by setting: under setting [3], 37.4 nM; under setting [4], 8.89 nM.

Consider “AACCCUGCCUAGGAUAUACAAAAGUCACAGCUGGUAGAAGGAGGCACAUGAGGAUCACCCAUGUCACCUCGCUU”, for which the “apparent Kd” value under setting [1] was determined as 13.4 nM and the “apparent Kd” value under setting [2] turned out to be 13.7 nM.

Consider “UGUUGUAUUACAGGAUAUCUAGUAGUUUUAUUUAGAGAAGGGUAUUCACAUGAGGAUCACCCAUGUAUAUACGAGGAAGUUGUG”, for which the “apparent Kd” value under setting [3] worked out at 38.9 nM and the “apparent Kd” value under setting [4] is 40 nM.

As for “CAGUAGAUCCGAGGAUAUACAAUCCGGAAACGGUACAUGAGGAUCACCCAUGUAGAAGGCGGAUCUACAGGUACUAAAGUACCA”, the “apparent Kd” value is 5.77 nM under setting [1] and 7.65 nM under setting [2].

On to “AUGCCUUAUGUAGGAUAUGCAUAGCGUUGCUAUGCAGAAGGACAUGAGGAUCACCCAUGUAUGUUAUCAUUACAUAUCUGGCAU”, for which the “apparent Kd” value runs as follows: under setting [1], 27.6 nM; under setting [2], 271 nM.

With “AGGUAACAUGAGGAUCACCCAUGUCAGGAUAUCAGUAAGAUUAGAAUAGAGUAGAGGAUGAGAAGGGACUAUAU”, the “apparent Kd” value by setting is: under setting [1], 47 nM; under setting [2], 41.8 nM.

Turning to “CCAUGGAGUGUGAGGAUAUGCUGGUCCUUGGAUCAGCAGAAGGCACAUGAGGAUCACCCAUGUGAAUACCGUGG”, the “apparent Kd” value was 36.2 nM under setting [1] and 196 nM under setting [2].

For “AGUUGGGUCACAGGAUAUGCGCCGGCAUGCGAAGCAGAAGGGUGACGAGGUUGGGAACAUGAGGAUCACCCAUGUAUCGCAUAA”, the “apparent Kd” value is 319 nM under setting [3] and 36.5 nM under setting [4].

Regarding “CGUAUGUCAGGAUAUGCGUAUGCCGCUCGGGACGAGCGGCAGCAGAAGGGACAUGAGGAUCACCCAUGUUCGGG”, the “apparent Kd” value under setting [1] came to 75 nM and the “apparent Kd” value under setting [2] worked out at 72.7 nM.

Take “CGCUGUCACGCAGGAUAUGCAUUGGAUUCCAAUGCAGAAGGGCGAUUACAUGAGGAUCACCCAUGUGUCGACAGUGAAGAAGAG”: the “apparent Kd” value under setting [3] was 599 nM and the “apparent Kd” value under setting [4] turned out to be 44 nM.

In the case of “UAAAGACAUGAGGAUCACCCAUGUGAGGAUAUCGGAGAUAACGGAACAUCAAGUUCGGCGAGAAGGCACAGGAA”, the “apparent Kd” value runs as follows: under setting [1], 53.9 nM; under setting [2], 58.1 nM.

Regarding “AUCUCGUCAGGAUAUUGGAUUUGGAUUGAAAGGUUUAGGUUUAAGAAGGGACAUGAGGAUCACCCAUGUCUGGU”, the “apparent Kd” value under setting [1] turned out to be 21.8 nM and the “apparent Kd” value under setting [2] came to 21.5 nM.

Take “CUACAUGAGGAUCACCCAUGUGCACACCGGAUCGGCGUGCGCAGAAGGGCCAUGGAGAAAGCCAGGCAGGAUAUGCAAAGGGCU”: the “apparent Kd” value runs as follows: under setting [3], 396 nM; under setting [4], 189 nM.

As to “GGAGAACAUGAGGAUCACCCAUGUGGAUGGGCGCUAGGAUAUGCGGGAGGGUGAAGAGAAGCAGAAGGAGUGGAUA”, the “apparent Kd” value was 77.6 nM under setting [3] and 76.1 nM under setting [4].

For “GCACUUAAAAUUGAACCGUUUCGAACAUGAGGAUCACCCAUGUAGGAUAUGCUAAUAGUAUUGAAGCAGAAGGACAAUAAGUGC”, the “apparent Kd” value under setting [1] is 6.17 nM and the “apparent Kd” value under setting [2] is 5.99 nM.

Turning to “GGUAAGAAGUGCGUGAGCUACUUGAGAAGGCGACAUGAGGAUCACCCAUGUCUGUUCCUCAAGUUCGAGGAUAUCAGGUAGUUG”, the “apparent Kd” value runs as follows: under setting [1], 7.42 nM; under setting [2], 9.06 nM.

For the sequence “CAUGUCCUCACAGGAUAUGCAAUGUAUUUCAUUGCAGAAGGGUGAACACAUGAGGAUCACCCAUGUGGACAUGAUAUAUUUAAU”, the “apparent Kd” value runs as follows: under setting [3], 521 nM; under setting [4], 69.5 nM.

Take “UGGUCAUGAUCAGGAUAUUAACAUGGGCUACAUUAAGAAGGGAUAGUGAGAUACGAACUGAACGACAUGAGGAUCACCCAUGUU”: the “apparent Kd” value by setting is: under setting [3], 40.4 nM; under setting [4], 30.4 nM.

Regarding “UUAAAUCGAAACAUGAGGAUCACCCAUGUGUUGUGGUUAAUAUAGGAUAUGUGUAUACUUUUAUGACAGAAGGAUGAUAAUACU”, the “apparent Kd” value reads like this: under setting [3], 15.5 nM; under setting [4], 12.6 nM.

Turning to “CGCUCACAUGAGGAUCACCCAUGUCCUAGGAGGUCAGGAUAUAGCUCGCAUGCGUUGAGGCUAGAAGGGACAGCUG”, the “apparent Kd” value under setting [3] worked out at 259 nM and the “apparent Kd” value under setting [4] was 74.7 nM.

Consider “UUCGGGAACUCUAUGGGCCGCUACAUGAGGAUCACCCAUGUGCAGGAUAUAGGUGUCACUACCGCCUAGAAGGGCACAGAAAGA”, for which the “apparent Kd” value runs as follows: under setting [1], 41.4 nM; under setting [2], 58.6 nM.

Turning to “UAAUAAUAAUAAUAAUGGACUGAUACAUGAGGAUCACCCAUGUAGGAUAUGCAGUGGAAUACACUGCAGAAGGACAUACAGUCC”, the “apparent Kd” value runs as follows: under setting [1], 16.6 nM; under setting [2], 17.2 nM.

In the case of “GGGAGACAUGAGGAUCACCCAUGUGAAAACGUGCGAGGAUAUCUAUGGAAACCAUACUGUAGAGAAGGCGUUUGUC”, the “apparent Kd” value is 88.4 nM under setting [3] and 46.6 nM under setting [4].

Consider “GGUGCGUAUGUGAGGAUAUGCUGGUCCUUGGCUCGGCAGAAGGCACAUGAGGAUCACCCAUGUGGUGUCGUACC”, for which the “apparent Kd” value reads like this: under setting [1], 278 nM; under setting [2], 50.9 nM.

As for “UUUGCAUUCCGAGGAUAUUCAUAUAAUAAAUAAACAUGAGGAUCACCCAUGUGGCGAAAGCCUAGGGAGAAGGCGGAAUGCUUU”, the “apparent Kd” value is 184 nM under setting [3] and 22 nM under setting [4].

“AAAGUGUCAGGAUAUGCGAAGGCAUCUGACAGAUGAGGAUCGCAGAAGGGACAUGAGGAUCACCCAUGUAAAAA”: the “apparent Kd” value runs as follows: under setting [1], 45.2 nM; under setting [2], 122 nM.

In the case of “AUGAGAGCAGGAUAUGCAGGUGUGCCGGAAGAAAGAAGAAGACAUGAGGAUCACCCAUGUAGAAGGGCUAGCCC”, the “apparent Kd” value is, setting by setting: under setting [1], 19.1 nM; under setting [2], 15.6 nM.

On to “AAAGUGUAAGGAUAUGCUGCUCGUCACUUGCGUGAUGAGUAGCAGAAGGUACAUGAGGAUCACCCAUGUAAAGA”, for which the “apparent Kd” value worked out at 32.3 nM under setting [1] and 40.6 nM under setting [2].

Regarding “GUAUUUAGAUAAGGAUAUAAGUCUAUGACAUGAGGAUCACCCAUGUGUGUCUUAGAAGGUAUUUGGGUAAUAUUGUUACAGUAA”, the “apparent Kd” value under setting [4] worked out at 16.2 nM.

On to “UUGGACGUCGUAGGAUAUGUAGGAUAUUCCUACAUGAGGAUCACCCAUGUUGACAUGUAAGAAGGACAGAAGGACGAUGUCCAU”, for which the “apparent Kd” value reads like this: under setting [3], 208 nM; under setting [4], 12.2 nM.

As to “GGGUACUAGGGAGGAUAUGGGAAGAUACAUGAGGAUCACCCAUGUUUAAGAAUGCCGAGAGGCAACUAGAAGGCCCUAGUACCU”, the “apparent Kd” value by setting is: under setting [3], 428 nM; under setting [4], 19.7 nM.

As for “GCCAUCACAUGAGGAUAUGCUCCCGUUUCGGGAGCAGAAGGCAUGUCAUAAGACAUGAGGAUCACCCAUGUAGUUAAGAUGGCA”, the “apparent Kd” value was 375 nM under setting [3] and 13.3 nM under setting [4].

For “AAGGAUCGAGGAUAUACAUAGAUACAGAUACAUGUAGACCUACAUGAGGAUCACCCAUGUAGAAGGCGAUCCUA”, the “apparent Kd” value under setting [1] was determined as 22.4 nM and the “apparent Kd” value under setting [2] is 54.7 nM.

“UCACAGGGAGGAUAUACAUGAGGAUCACCCAUGUGAAUCUUCGACCUGCAGGUACUUUGUAGAAGGCCCAGUGG”: the “apparent Kd” value is, setting by setting: under setting [1], 107 nM; under setting [2], 123 nM.

As for “AACACGAGAGGUGUUGUCUAACCACAUGAGGAUCACCCAUGUAAGGAUAUCGCGGCUAUCGGCAUCGAGAAGGUACAGGGAGCA”, the “apparent Kd” value under setting [1] was 16.2 nM and the “apparent Kd” value under setting [2] was 31.4 nM.

As for “GCCUUAUCUGUCAGGAUAUACAUUUUUUUUUUUUUGUAGAAGGGACAUGAGGAUCACCCAUGUACAUUACAUUG”, the “apparent Kd” value runs as follows: under setting [1], 42.4 nM; under setting [2], 42.9 nM.

For the sequence “UUUUAACAUGAGGAUCACCCAUGUGAGGAUAUCGAAAUUUAUAUUUAUAUUAAUUUUACGAGAAGGCACAUUUU”, the “apparent Kd” value was 112 nM under setting [1] and 125 nM under setting [2].

Regarding “CUAAAUCAUGUAGGAUAUGCAUGGCGAAGCUACGCAGAAGGACAUGAGGAUCACCCAUGUCUGUCCGACUGCGUACAGUCGGAC”, the “apparent Kd” value by setting is: under setting [1], 21.6 nM; under setting [2], 114 nM.

Turning to “GUAUCUCACUGAGGAUAUUUACGAUUAGUGUAGACAUGAGGAUCACCCAUGUGGCGUUAGUCACGGGAGAAGGCAGUGCGAUAC”, the “apparent Kd” value is, setting by setting: under setting [3], 114 nM; under setting [4], 20 nM.

For the sequence “GGUUAUUGCAAGGAUAUGCUUUUUUGUGAAAUUGCAGAAGGUGCAACAUGAGGAUCACCCAUGUUGGAUGGGUU”, the “apparent Kd” value by setting is: under setting [1], 104 nM; under setting [2], 131 nM.

As to “GAUCAACAUGAGGAUCACCCAUGUGAGGAUAUGAUACUAUGUACUUCGGUACAUAGUAUCAGAAGGCAUGUGAA”, the “apparent Kd” value by setting is: under setting [1], 78.1 nM; under setting [2], 111 nM.

Turning to “UCAUUAUAAAUCCAUCAUAACUACAUGAGGAUCACCCAUGUGCAGGAUAUCGAUUAUUUUACUAACGAGAAGGGCAUUUACAGA”, the “apparent Kd” value came out at 51.1 nM under setting [1] and 181 nM under setting [2].

The values are drawn from the EternaBench riboswitch data.
